Laboratory results from ChEMBL document CHEMBL1129431, “Derivatives of (R)- and (S)-5-fluoro-8-hydroxy-2-(dipropylamino)tetralin: synthesis and interactions with 5-HT1A receptors” (J Med Chem, 1996).
“And” between values parts separate entries of the source, which are not always exact repeats. Equal values may be shown once.

What was measured:
[1] = biological target: T1, 5-hydroxytryptamine receptor 1A (Rattus norvegicus) (UniProt P19327); assay: Effect against 5-hydroxytryptamine 1A receptor mediated inhibition of VIP-stimulated cAMP production at 0.1 uM dose; type: functional; settings: values are per cent of control
T1 sequence (whole entry): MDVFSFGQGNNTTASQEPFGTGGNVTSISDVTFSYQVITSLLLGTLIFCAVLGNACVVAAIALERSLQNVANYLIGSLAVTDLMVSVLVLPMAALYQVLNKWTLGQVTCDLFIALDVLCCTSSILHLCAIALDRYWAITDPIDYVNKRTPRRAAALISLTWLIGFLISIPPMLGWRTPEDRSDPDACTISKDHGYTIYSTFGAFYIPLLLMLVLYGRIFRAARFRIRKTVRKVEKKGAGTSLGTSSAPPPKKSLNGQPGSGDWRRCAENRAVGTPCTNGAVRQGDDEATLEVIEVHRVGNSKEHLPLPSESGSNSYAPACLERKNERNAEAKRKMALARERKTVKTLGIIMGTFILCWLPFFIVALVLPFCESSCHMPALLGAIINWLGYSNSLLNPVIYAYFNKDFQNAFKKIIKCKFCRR
Outline: (§1)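 GH4ZD10 cells expressing rat 5-HT1A receptors were detached with EBSS plus 1 mM EDTA and resuspended to ~1×10^7 cells/mL in Ham's F10 with 0.01% ascorbic acid and 0.1 mM IBMX. After 1 h preincubation at 37 °C they were diluted to 0.8-1.5×10^6 cells/mL, then incubated 20 min at 37 °C with VIP (39 nM final) plus compound, alone or with 5-HT, in duplicate. The reaction was stopped by boiling. cAMP was measured in triplicate by protein-binding assay and expressed as % of the VIP-stimulated response.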

[2] = biological target: T1, 5-hydroxytryptamine receptor 1A (Rattus norvegicus); assay: Effect on 5-hydroxytryptamine 1A receptor mediated inhibition of VIP-stimulated cAMP production at dose of 10 uM; type: functional; settings: values are per cent of control; outline: as §1
[3] = biological target: T1, 5-hydroxytryptamine receptor 1A (Rattus norvegicus); assay: Effect on 5-hydroxytryptamine 1A receptor mediated inhibition of VIP-stimulated cAMP production at dose of 0.1 uM + 1 uM 5-HT.; type: functional; settings: values are per cent of control; outline: as §1
[4] = biological target: T1, 5-hydroxytryptamine receptor 1A (Rattus norvegicus); settings: 1 uM
[5] = biological target: T2, 5-hydroxytryptamine receptor 1A (Rattus norvegicus, UniProt P19327); assay: Binding affinity against rat hippocampal 5-hydroxytryptamine 1A (5-HT1A) receptor determined using [3H]8-OH-DPAT as radioligand; type: tissue-based, Hippocampus
T2 sequence (P19327 whole entry): T1 sequence (whole entry)

[6] = biological target: T1, 5-hydroxytryptamine receptor 1A (Rattus norvegicus); assay: Effect on 5-hydroxytryptamine 1A receptor mediated inhibition of VIP-stimulated cAMP production at dose of 1 uM; type: functional; settings: values are per cent of control; outline: as §1
[7] = biological target: T1, 5-hydroxytryptamine receptor 1A (Rattus norvegicus); assay: Effect on 5-hydroxytryptamine 1A receptor mediated inhibition of VIP-stimulated cAMP production at dose of 0.05 uM; type: functional; settings: values are per cent of control
Outline: (§2)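 GH4ZD10 cells expressing rat 5-HT1A receptors, detached with EDTA-supplemented Ca/Mg-free EBSS and resuspended in Ham's F10 with 0.01% ascorbic acid and 0.1 mM IBMX. Preincubated 1 h at 37 °C, then 0.8-1.5×10^6 cells/mL incubated 20 min at 37 °C with VIP (39 nM final) plus compounds. Duplicate samples stopped by boiling. cAMP measured in triplicate by protein-binding assay. Results are given as % of the VIP-stimulated response.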

[8] = biological target: T1, 5-hydroxytryptamine receptor 1A (Rattus norvegicus); assay: Effect on 5-hydroxytryptamine 1A receptor mediated inhibition of VIP-stimulated cAMP production at dose of 1 uM+ 50 uM 5-HT.; type: functional; settings: values are per cent of control; outline: as §2
[9] = biological target: T1, 5-hydroxytryptamine receptor 1A (Rattus norvegicus); settings: 0.05 uM
[10] = biological target: T1, 5-hydroxytryptamine receptor 1A (Rattus norvegicus); assay: Effect on 5-hydroxytryptamine 1A receptor mediated inhibition of VIP-stimulated cAMP production at dose of 50 uM; type: functional; settings: values are per cent of control; outline: as §2
[11] = biological target: T1, 5-hydroxytryptamine receptor 1A (Rattus norvegicus); assay: Effect on 5-hydroxytryptamine 1A receptor mediated inhibition of VIP-stimulated cAMP production at dose of 1 uM+ 10 uM 5-HT.; type: functional; settings: values are per cent of control; outline: as §1
[12] = biological target: T1, 5-hydroxytryptamine receptor 1A (Rattus norvegicus); assay: Effect on 5-hydroxytryptamine 1A receptor mediated inhibition of VIP-stimulated cAMP production at dose of 1 uM+ 0.1 uM 5-HT.; type: functional; settings: values are per cent of control; outline: as §2
[13] = biological target: T1, 5-hydroxytryptamine receptor 1A (Rattus norvegicus); assay: Effect on 5-hydroxytryptamine 1A receptor mediated inhibition of VIP-stimulated cAMP production at dose of 1 uM+ 1 uM 5-HT.; type: functional; settings: values are per cent of control; outline: as §2

| SMILES | response, % of control [3] [%] | Ki [5] [nM] | response, % of control [6] [%] | other results |
| --- | --- | --- | --- | --- |
| CCCN(CCC)[C@H]1CCc2c(F)ccc(O)c2C1 | 57 | 24.8 |  | response, % of control [1]: 94%; response, % of control [2]: 100%; response, % of control [4]: 100% |
| CCCN(CCC)[C@@H]1CCc2c(F)ccc(C(C)=O)c2C1 |  | 6.9 |  |  |
| CCCN(CCC)[C@H]1CCc2cccc(-c3ccco3)c2C1 |  | 1.8 |  |  |
| CCCN(CCCCN1C(=O)CC2(CCCC2)CC1=O)[C@@H]1CCc2c(F)ccc(OS(=O)(=O)C(F)(F)F)c2C1 | 68 | 0.9 | 73 | response, % of control [7]: 98%; response, % of control [8]: 51% |
| CCCN(CCCCN1C(=O)CC2(CCCC2)CC1=O)[C@H]1CCc2c(F)ccc(O)c2C1 |  | 18.2 | 91 | response, % of control [9]: 68%; response, % of control [7]: 95%; response, % of control [10]: 82% |
| CCCN(CCC)[C@@H]1CCc2cccc(-c3ccco3)c2C1 |  | 9.3 |  |  |
| CCCN(CCC)[C@@H]1CCc2cccc(O)c2C1 | 43 |  | 45 | response, % of control [1]: 53%; response, % of control [2]: 47% |
| CCCN(CCC)[C@@H]1CCc2c(F)ccc(-c3cccs3)c2C1 |  | 35 |  |  |
| CCCN(CCC)[C@H]1CCc2c(F)ccc(-c3ccco3)c2C1 | 56 |  | 98 | response, % of control [1]: 100%; response, % of control [2]: 98% |
| CCCN(CCC)[C@@H]1CCc2c(F)cccc2C1 [listing 1 of 2 here] |  | 136 |  |  |
| O=C1CC2(CCCC2)CC(=O)N1CCCCN1CCN(c2ncccn2)CC1 | 43 |  | 75 | response, % of control [1]: 84%; response, % of control [2]: 73%; response, % of control [11]: 64% |
| CCCN(CCC)[C@@H]1CCc2cccc(-c3cccs3)c2C1 |  | 8.4 |  |  |
| CCCN(CCC)[C@@H]1CCc2c(F)cccc2C1 [listing 2 of 2 here] |  | 136 |  |  |
| CCCN(CCC)[C@@H]1CCc2cccc(S(=O)(=O)C(F)(F)F)c2C1 |  | 3.8 |  |  |
| CCCN(CCC)[C@@H]1CCc2c(F)ccc(OS(=O)(=O)C(F)(F)F)c2C1 |  | 18.5 |  |  |
| CCCN(CCCCN1C(=O)CC2(CCCC2)CC1=O)[C@@H]1CCc2c(F)ccc(O)c2C1 | 68 | < 0.3 | 66 | response, % of control [7]: 72%; response, % of control [10]: 68% |
| CCCN(CCCCN1C(=O)CC2(CCCC2)CC1=O)[C@@H]1CCc2c(F)ccc(OC)c2C1 | 56 | < 0.3 | 56 | response, % of control [7]: 62%; response, % of control [8]: 40%; response, % of control [10]: 41% |
| CCCN(CCCCN1C(=O)CC2(CCCC2)CC1=O)[C@H]1CCc2c(F)ccc(-c3ccco3)c2C1 | 62 | 7.5 |  | response, % of control [11]: 68%; response, % of control [12]: 58% and 66% |
| CCCN(CCC)[C@H]1CCc2c(F)ccc(-c3cccs3)c2C1 |  | 32.7 |  |  |
| CCCN(CCC)[C@H]1CCc2cccc(O)c2C1 | 43 |  | 61 | response, % of control [1]: 74%; response, % of control [2]: 62%; response, % of control [13]: 47% |
| CCCN(CCC)[C@H]1CCc2c(F)ccc(C(C)=O)c2C1 |  | 13.6 |  |  |
| CCCN(CCC)[C@H]1CCc2c(F)cccc2C1 |  | 250 |  |  |
